Measured values from different studies.
Each line is one published result; the experiments were not run side by side.
Target: Dual specificity protein kinase CLK3 (CLK3, Homo sapiens, UniProt P49761)
Method: competition with immobilised ligand

| SMILES | assay | conditions | remaining binding [%] |
| --- | --- | --- | --- |
| O=C(c1ccc(Nc2nccc(-c3cc4ccccc4s3)n2)cc1)N1CCC(N2CCCC2)CC1 | binding | 1 µM | 73 |
| CCOC(=O)c1cc2cc(-c3cc(C(=O)NCc4ccc(C(=O)O)cc4)nn3C)ccc2[nH]1 | cell-free assay | 0.1 µM | 83 |
| c1cncc(-c2cccc(Nc3nccc(NC4CCCCC4)n3)c2)c1 | binding | 10 µM | 57 |
| O=C(Nc1c[nH]nc1C(=O)NC1CCNCC1)c1cc(F)cc(F)c1 | binding | 1 µM | 100 |
| COc1cc(Nc2nccc(-c3cnn4nc(OC)ccc34)n2)cc(C(F)(F)F)c1 | binding | 1 µM | 92 |
| C[C@@H](c1ccc(-n2cnc3c(N)ncnc32)cc1)N1CCc2nn(C)c(Cc3ccccc3)c2C1=O | binding | 0.1 µM | 71 |
| O=C(c1ccc(Nc2ncc(Cl)c(-c3ccc(Cl)s3)n2)cc1)N1CCC(N2CCCC2)CC1 | binding | 1 µM | 15 |
| O=C(NCCCC1CCCCC1)c1ccc(CNC(=O)c2cnn(-c3ccccc3)c2C(F)(F)F)cc1 | cell-free assay | 0.1 µM | 100 |
| O=C(NCCCN1CCOCC1)c1ccc(Nc2nccc(-c3cc4ccccc4s3)n2)cc1 | binding | 1 µM | 84 |
| Nc1ncc2c(n1)-c1c([nH]c3ccc(C#CC4CC4)cc13)CCCC2 | binding | 1 µM | 96 |
| O=S(=O)(NC1CCC(c2cc(F)ccc2F)(S(=O)(=O)c2ccc(Cl)cc2)CC1)C(F)(F)F (centres unmarked) | cell-free assay | 1 µM | 86 |
| CN(CCCC(F)(F)F)c1nccc(-c2cnn3ncccc23)n1 | binding | 1 µM | 84 |
| CS(=O)(=O)c1cc(C2(NC(=O)c3cncc4c3cnn4-c3ccc(F)cc3)CC2)ccn1 | cell-free assay | 1 µM | 86 |
| COc1cnc(Nc2cccc(S(N)(=O)=O)c2)nc1N1CCN(c2ccccc2)C(=O)C1 | binding | 1 µM | 100 |
